This is an account of results in publication PMC7288582 (ACS Omega, 2020).

Assay [1] concerns the target T1, α-amylase from hog pancreas (Sus scrofa, UniProt P00690).
T1 sequence (P00690 16-511): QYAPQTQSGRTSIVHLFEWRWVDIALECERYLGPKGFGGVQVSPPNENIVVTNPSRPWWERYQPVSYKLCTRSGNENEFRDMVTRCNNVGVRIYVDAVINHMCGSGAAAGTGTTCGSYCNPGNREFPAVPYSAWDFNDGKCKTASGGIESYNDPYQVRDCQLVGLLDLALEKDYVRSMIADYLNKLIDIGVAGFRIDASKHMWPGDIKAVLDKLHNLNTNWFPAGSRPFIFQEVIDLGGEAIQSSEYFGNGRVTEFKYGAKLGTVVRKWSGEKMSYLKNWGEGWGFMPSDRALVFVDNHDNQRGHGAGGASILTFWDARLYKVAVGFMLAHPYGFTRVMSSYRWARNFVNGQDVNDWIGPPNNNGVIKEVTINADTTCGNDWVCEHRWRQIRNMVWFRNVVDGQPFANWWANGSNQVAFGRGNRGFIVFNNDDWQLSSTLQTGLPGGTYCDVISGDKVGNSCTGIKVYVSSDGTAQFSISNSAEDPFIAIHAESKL
Nature of the assay: biochemical.

A further assay has as its target T2, LOX (Glycine max, UniProt P08170).
T2 sequence (P08170 1-839): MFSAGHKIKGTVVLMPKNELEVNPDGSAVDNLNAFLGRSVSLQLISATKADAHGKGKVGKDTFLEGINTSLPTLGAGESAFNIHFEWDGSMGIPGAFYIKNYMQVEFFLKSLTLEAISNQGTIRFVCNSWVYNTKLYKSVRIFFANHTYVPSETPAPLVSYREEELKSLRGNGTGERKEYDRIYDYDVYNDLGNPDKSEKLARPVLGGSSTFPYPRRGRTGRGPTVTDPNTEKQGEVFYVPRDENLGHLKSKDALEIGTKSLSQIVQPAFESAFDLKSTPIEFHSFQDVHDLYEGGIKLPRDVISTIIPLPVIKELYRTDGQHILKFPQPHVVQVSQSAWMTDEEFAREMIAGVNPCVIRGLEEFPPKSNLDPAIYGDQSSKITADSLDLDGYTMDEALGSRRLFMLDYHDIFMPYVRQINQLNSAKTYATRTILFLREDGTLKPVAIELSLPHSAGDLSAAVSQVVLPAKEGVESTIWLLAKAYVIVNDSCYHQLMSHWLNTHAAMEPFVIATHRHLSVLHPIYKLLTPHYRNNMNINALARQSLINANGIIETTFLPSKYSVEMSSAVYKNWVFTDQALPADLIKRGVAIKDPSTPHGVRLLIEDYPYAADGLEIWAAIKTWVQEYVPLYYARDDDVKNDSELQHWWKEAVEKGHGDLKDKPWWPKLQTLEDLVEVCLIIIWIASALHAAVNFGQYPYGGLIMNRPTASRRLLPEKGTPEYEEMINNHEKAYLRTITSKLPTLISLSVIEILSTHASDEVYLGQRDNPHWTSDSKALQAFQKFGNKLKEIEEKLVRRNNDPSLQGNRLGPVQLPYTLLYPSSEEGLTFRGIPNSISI
Nature of the assay: LOX inhibition, spectrophotometric assay. Type of assay: biochemical.

Assay [2] in a line: DPPH radical scavenging assay. Conditions: antioxidant activity. An outline of the steps:
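Test material was polyphenolic-rich plant extracts from pressurized 50% ethanol extraction at 80 °C, microfiltration at 0.45 μm, then nanofiltration on a 200–300 Da polyamide membrane. A modified literature method was used: graded concentrations of extract or standard were mixed with methanolic DPPH solution and absorbance was read at 519 nm. Data were reported as mean ± standard deviation (n = 3).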
Background: Loss of DPPH colour is used to gauge radical scavenging.

For assay [3], the target named is α-glucosidase from Saccharomyces cerevisiae (Saccharomyces cerevisiae, UniProt P53341). Nature of the assay: α-Glucosidase inhibition assay. Type of assay: biochemical.

As usually defined, the IC50 is the midpoint of a concentration-inhibition curve. Read a low IC50 as greater potency.

Chain of α-glucosidase from Saccharomyces cerevisiae (P53341 whole entry): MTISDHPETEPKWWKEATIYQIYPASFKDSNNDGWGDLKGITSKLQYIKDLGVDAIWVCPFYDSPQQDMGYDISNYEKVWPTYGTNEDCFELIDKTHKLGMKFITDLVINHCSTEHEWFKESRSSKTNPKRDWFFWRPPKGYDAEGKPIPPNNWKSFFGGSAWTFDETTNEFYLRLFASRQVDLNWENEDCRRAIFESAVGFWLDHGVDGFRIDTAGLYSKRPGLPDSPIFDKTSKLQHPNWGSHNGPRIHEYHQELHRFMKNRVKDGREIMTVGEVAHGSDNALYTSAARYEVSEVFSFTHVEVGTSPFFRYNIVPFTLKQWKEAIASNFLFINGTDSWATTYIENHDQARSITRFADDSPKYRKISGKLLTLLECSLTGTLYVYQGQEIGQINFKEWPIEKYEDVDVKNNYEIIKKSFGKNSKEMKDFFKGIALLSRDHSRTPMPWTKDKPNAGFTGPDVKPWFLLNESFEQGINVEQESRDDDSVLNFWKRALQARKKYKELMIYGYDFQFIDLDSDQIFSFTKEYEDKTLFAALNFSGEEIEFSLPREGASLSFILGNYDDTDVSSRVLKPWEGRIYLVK

With `O=C(/C=C/c1ccc(O)c(O)c1)O[C@@H]1C[C@](O)(C(=O)O)C[C@@H](O)[C@H]1O` [chlorogenic acid], the IC50 in assay [1] is 5.19 µM; on LOX it was 230 µM.
With `O=C1O[C@H]([C@@H](O)CO)C(O)=C1O` [ascorbic acid (vitamin C), ascorbic acid], the “DPPH, EC50” value in assay [2] was 3.6 ± 0.2 µg/mL.
On to `O=c1c(O[C@@H]2O[C@H](CO)[C@@H](O)[C@H](O)[C@H]2O)c(-c2ccc(O)c(O)c2)oc2cc(O)cc(O)c12` [isoquercitrin, quercetin-3-β-qlucoside], for which the half-maximal inhibitory concentration (IC50) in assay [1] was 20.8 µM; in assay [3] it was 16.8 µM; against LOX, 212 µM.
Turning to `C[C@@H]1O[C@@H](OC[C@H]2O[C@@H](Oc3c(-c4ccc(O)c(O)c4)oc4cc(O)cc(O)c4c3=O)[C@H](O)[C@@H](O)[C@@H]2O)[C@H](O)[C@H](O)[C@H]1O` [rutin], the IC50 was 18.7 µM in assay [1], 10.8 µM in assay [3] and 75.8 µM at LOX.
The corresponding values for `O=c1cc(-c2ccc(O)c(O)c2)oc2cc(O)cc(O)c12` [luteolin] are 68.2 µM, 100 µM and 109 µM.
Taken in the same sequence, the figures for `O=C(/C=C/c1ccc(O)c(O)c1)O[C@H](Cc1ccc(O)c(O)c1)C(=O)O` [rosmarinic acid] were 2.55 µM, 12 µM and 306 µM.
